Measurements reported in ChEMBL document CHEMBL4689842, “EUbOPEN Chemogenomics Library wave 1” (2021).

Tested on: Fibroblast
Assay: Multiplex assay against human fibroblast
Format: toxicity, cell-based
Procedure, shortened: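 Cells were classed with CellPathfinder machine-learning gating, first as Hoechst high-intensity objects or normal cells, then (normal cells) as healthy, pyknosed or fragmented nuclei, and finally (pyknosed cells) as mitotic or apoptotic. Staining of live cells at seeding used Hoechst33342, BioTracker Green Microtubule Cytoskeleton Dye, MitoTracker Red and Annexin V Alexa Fluor 680, with imaging on a CQ1 microscope at 37°C and 5% CO2 after compound addition. Tubulin, mitochondrial-mass and membrane-permeability phenotypes are per cents of healthy-nucleus cells.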

[1] = 24 h, 1 µM, compound concentration 1 uM, replicate 2
[2] = 24 h, 10 µM, compound concentration 10 uM, replicate 1
[3] = 24 h, 10 µM, compound concentration 10 uM, replicate 2
[4] = 48 h, 1 µM, compound concentration 1 uM, replicate 1
[5] = 48 h, 1 µM, compound concentration 1 uM, replicate 2
[6] = 48 h, 10 µM, compound concentration 10 uM, replicate 1
[7] = 48 h, 10 µM, compound concentration 10 uM, replicate 2

## CN1C(=O)[C@@H](NC(=O)c2cc3ccccc3[nH]2)N=C(c2ccccc2)c2ccccc21 [DEVAZEPIDE]
[1]
  Population Membrane Permeable-Phenotype (%): 3%
  Population Mitochondria Different-Phenotype (%): 10%
  Population Mitotic Cells (%): 62%
  Population Normal (%): 98%
  Population Pyknosed Nuclei (%): 10%
  Population Tubulin-Different-Phenotype (%): 6%
  Total Cell Count: 79
[2]
  Population Apoptotic (%): 43%
  Population Healthy Nuclei (%): 54%
  Population Hoechst High Intensity Objects (%): 12%
  Population Membrane Permeable-Phenotype (%): 34%
  Population Mitochondria Different-Phenotype (%): 9%
  Population Mitotic Cells (%): 56%
  Population Normal (%): 87%
  Population Pyknosed Nuclei (%): 16%
  Population Tubulin-Different-Phenotype (%): 55%
  Total Cell Count: 108
[3]
  Population Apoptotic (%): 92%
  Population Fragmented Nuclei (%): 28%
  Population Healthy Nuclei (%): 49%
  Population Hoechst High Intensity Objects (%): 7%
  Population Membrane Permeable-Phenotype (%): 19%
  Population Mitochondria Different-Phenotype (%): 45%
  Population Mitotic Cells (%): 7%
  Population Normal (%): 92%
  Population Pyknosed Nuclei (%): 22%
  Population Tubulin-Different-Phenotype (%): 51%
  Total Cell Count: 68
[4]
  Population Apoptotic (%): 53%
  Population Fragmented Nuclei (%): 35%
  Population Healthy Nuclei (%): 46%
  Population Hoechst High Intensity Objects (%): 22%
  Population Membrane Permeable-Phenotype (%): 36%
  Population Mitochondria Different-Phenotype (%): 18%
  Population Mitotic Cells (%): 46%
  Population Normal (%): 77%
  Population Pyknosed Nuclei (%): 18%
  Population Tubulin-Different-Phenotype (%): 66%
  Total Cell Count: 92
[5]
  Population Apoptotic (%): 0%
  Population Fragmented Nuclei (%): 19%
  Population Healthy Nuclei (%): 79%
  Population Hoechst High Intensity Objects (%): 7%
  Population Membrane Permeable-Phenotype (%): 14%
  Population Mitochondria Different-Phenotype (%): 3%
  Population Mitotic Cells (%): 100%
  Population Normal (%): 92%
  Population Pyknosed Nuclei (%): 0%
  Population Tubulin-Different-Phenotype (%): 54%
  Total Cell Count: 127
[6]
  Population Apoptotic (%): 66%
  Population Fragmented Nuclei (%): 44%
  Population Healthy Nuclei (%): 42%
  Population Hoechst High Intensity Objects (%): 12%
  Population Membrane Permeable-Phenotype (%): 22%
  Population Mitochondria Different-Phenotype (%): 12%
  Population Mitotic Cells (%): 33%
  Population Normal (%): 87%
  Population Pyknosed Nuclei (%): 12%
  Population Tubulin-Different-Phenotype (%): 57%
  Total Cell Count: 107
[7]
  Population Apoptotic (%): 100%
  Population Fragmented Nuclei (%): 37%
  Population Healthy Nuclei (%): 61%
  Population Hoechst High Intensity Objects (%): 8%
  Population Membrane Permeable-Phenotype (%): 29%
  Population Mitochondria Different-Phenotype (%): 11%
  Population Mitotic Cells (%): 0%
  Population Normal (%): 91%
  Population Pyknosed Nuclei (%): 1%
  Population Tubulin-Different-Phenotype (%): 61%
  Total Cell Count: 96
